# Laboratory results: the RNAGym collection of RNA variant scans (doi:10.1126/science.aae0568)
# This sample holds only a part of the variants without activity.
# B1: tRNA (parent)
# chain: GUUCCGUUGGCGUAAUGGUAACGCGUCUCCCUCCUAAGGAGAAGACUGCGGGUUCGAGUCCCGUACGGAACG
# Variants of: B1
# Assay: yeast fitness relative to wild type (ratio to wild type); higher = fitter; tRNA-Arg(CCU), competitive growth, 37 C, YPD
# Outline: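 Amplicons of the tRNA-Arg(CCU) gene were sequenced, 100-nucleotide paired-end, from the start population and from each end population of a pooled yeast competition. The competition, in six parallel replicates, lasted 24 hours in YPD at 37°C. Fitness relative to wild type was calculated from changes in genotype frequencies. Genotypes had to have ≥ 100 starting reads, and estimates < 0.5 were set to 0.5.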
row,Variant,yeast fitness
1,A15G A37U A40C A43C,≤ 0.5
2,C22G C27G C31G,0.571
3,C46A C62U A69U,0.735
4,G10A C29A C34G A43C C60G,0.663
5,C30U C31U A42U G67A,0.537
6,G17A G63C,0.579
7,G10A G48A,0.636
8,A21C G38A G58C,0.503
9,G18C C22G G38A,≤ 0.5
10,C27U C55U A70U,0.504
11,G9C A15C U16C C34G C66A A69C,≤ 0.5
12,C49U U53C A69C,0.597
13,C4U A37C G63A,0.593
14,C4A U35C G44C,≤ 0.5
15,A14G A15G A45U C66U,0.619
16,C5A G39A U47A G68C,≤ 0.5
17,G25A C49A G68C,≤ 0.5
18,A42U C62A U64G C66G,≤ 0.5
19,C31G C66U,0.867
20,C4U C29A,0.691
21,G9C U28C A42U,0.647
22,A15G G18C,0.7
23,U13A C29U A43G U54A U59C C61A,≤ 0.5
24,A42G G51A C60A,≤ 0.5

row,Variant,yeast fitness
1,C4G G17A G58C C60U A69U,≤ 0.5
2,C5U G41C,0.91
3,A15G G17C C33A G56C A65C G68A,≤ 0.5
4,C24G A65U G67C,≤ 0.5
5,U7A G10C C22U C27G C61A C62U A65U A69C,≤ 0.5
6,G6C A37U C49U A69U,0.585
7,C27U A43U C55U,0.592
8,G6A A14G A42G,0.549
9,G10C C31A G56A A65G C66A G68C,≤ 0.5
10,U32A C66A,0.614
11,U16A C31G A65C,0.619
12,G25C C46U G50C,≤ 0.5
13,U2A C5A G12A,0.526
14,U19G G38C A57U,0.552
15,G12A G17A U26G C33A A37U A45U,≤ 0.5
16,C29U G44C C49U A57U A69U,≤ 0.5
17,C31A G52C U64C,≤ 0.5
18,C46U U53A,0.704
19,U19G G58C G67C,0.61
20,C49A C60A,0.52
21,U19C C49G,1.14
22,G51A C60U C61U A65G A69C,0.594
23,U3C G25C C49U,0.758
24,U28C U35G A36C A65G C66A,≤ 0.5

row,Variant,yeast fitness
1,A40C C49U A69C,0.592
2,U26A C30A C34A G48C A70U,≤ 0.5
3,C24U A45C,0.971
4,G6C A37C C62A A69C,≤ 0.5
5,C4U A36U A45C C61G A70C,0.852
6,G9C U32G C33G G50A U53G,≤ 0.5
7,C5A A36C A69C,0.539
8,C4U C29U G48A,0.662
9,C5U A40C,0.851
10,C22G A36C G68C,≤ 0.5
11,U2A U8A C24U,≤ 0.5
12,A14C C55A A65U,≤ 0.5
13,A45C G56A,0.977
14,A37G G67A,0.819
15,C22G G44C A70C,0.553
16,U2A C31A A57G,0.555
17,A14C A15U C34G G50A,≤ 0.5
18,U2C U7C U19C C34U G52A U59A,≤ 0.5
19,A20G A21G C29G,0.543
20,C4U C27A C31U A43U,0.57
21,U3A U32A G39A C49G C55U,≤ 0.5
22,A40G A43G C55U,0.565
23,A42C U59A A69U,0.528
24,C33A A37U C55U A57C G58C,≤ 0.5

row,Variant,yeast fitness
1,C4G A20U C46U,0.614
2,C4A G17A C24G G63C,0.64
3,G10C A42G A57U,≤ 0.5
4,C11G U19A C31U A43G G52C,≤ 0.5
5,C5G G18A G25A C61U A69G,0.574
6,A45C G50A C62U,0.868
7,G9A G51A C60U G67A,0.588
8,G12A C30U A45C C60G,≤ 0.5
9,U3C G6C A14U A20G G25A G38A U47A C60G A70G,≤ 0.5
10,C27A C33G G39A C49G,≤ 0.5
11,C11A U19G A36G C66U,≤ 0.5
12,U8C C55U,0.754
13,C11A G39C C62U,≤ 0.5
14,C5U C11U A15U C31U C49U,≤ 0.5
15,A57C C60A,≤ 0.5
16,C5U U13C U19A A21U C24A,0.511
17,C11U A14G C27U C31U A36C G44C A45G G56C,≤ 0.5
18,C49G C60U C62U U64A,≤ 0.5
19,A40U A45U G48A,0.998
20,G10C C24U G68U,≤ 0.5
21,G9C U28A A40C U59C,≤ 0.5
22,G9C U16A C24U C30U C62U,≤ 0.5
23,A21U A42G U59A C60A A69U,≤ 0.5
24,G9A G10A C31G G52A A65C,≤ 0.5

row,Variant,yeast fitness
1,A20C U54G,0.539
2,C5U A37C C46U U53C,≤ 0.5
3,C29U C55G A65U,≤ 0.5
4,U16A C62U,0.918
5,G38C C60U C66G,≤ 0.5
6,A20C A43C A69U A70C,0.725
7,U7A A43G,0.679
8,A45U A69C,1.04
9,A14U A21U G67C,0.596
10,C4G A43C C62A,≤ 0.5
11,A15C A20G A65G,≤ 0.5
12,C46A G58C,0.874
13,C4A C27U U28G C33G A36G G56C,≤ 0.5
14,C11U C27G A43U G63A,≤ 0.5
15,A37U G38A,0.631
16,C22U C24U C27U C31U C62U,≤ 0.5
17,U7C C49G G63A,0.748
18,C4U G6A C29G G41A C60A,≤ 0.5
19,G12A G48C U54C,0.567
20,U7C G48C,0.828
21,C4U G6A,0.901
22,C24U C49A G67A,0.547
23,G12A A20C C49G,0.539
24,C11A U19A A42U A45C C55U A69C,0.538

row,Variant,yeast fitness
1,G17A C31A G68C,≤ 0.5
2,G10C C31G,0.631
3,C60G G68A,0.695
4,U3C C31A C49G A70C,≤ 0.5
5,U8A G9A A36C C61G G67C,0.797
6,U3A U7A U32C G41A,≤ 0.5
7,C5U C22U C27U C33U,≤ 0.5
8,U3A U13C G25A,0.67
9,C5G A36U G41A,≤ 0.5
10,C5G C34G A69U,≤ 0.5
11,U2G U54C C66U,≤ 0.5
12,U13C,1.01
13,U13A,0.993
14,A14U C30A A43U C49U,0.545
15,C27G A43C C60G,≤ 0.5
16,A14U A21U,0.547
17,A21G C27G,0.562
18,A20G A37C A40G C49U,≤ 0.5
19,G9C G12A A57C,0.541
20,C11U A37G G51A,0.568
21,A14G C46U G50C G51A C55U A57U C62G A70U,≤ 0.5
22,A20C C29G G51A,0.646
23,C31G A43G C49U C61A,≤ 0.5
24,C22G C27G,0.597

row,Variant,yeast fitness
1,C31G A45U G58U C62U,≤ 0.5
2,C27U C49U A57G,0.703
3,G48A U53G,0.599
4,C33U A57G,0.628
5,G9C A15G C24A C49U,≤ 0.5
6,C24G C27U C33U G50C C66U,≤ 0.5
7,C4G A57C,0.57
8,U2A U13C G38A,≤ 0.5
9,U7A C55A A65C,≤ 0.5
10,U8G A57C,≤ 0.5
11,U3C U8C,0.906
12,A20U C30A,0.795
13,A40U,0.988
14,A15G C31G G44C C46G,0.647
15,G23C A42G A69G A70C,≤ 0.5
16,C11G U47A G48A,0.58
17,C55A G68C,0.674
18,A14C,0.868
19,G6U C27U G56A C61U,≤ 0.5
20,C4A C55U,0.943
21,A14C G51C,0.53
22,C31G U53C,0.662
23,C33U G44A C61U,0.675
